Assay results reported in ChEMBL document CHEMBL1132327, “Improved in vivo stability of actinium-225 macrocyclic complexes” (J Med Chem, 1999).

Legend:
Details in all cases: in vivo
[1] = species: Mus musculus; experiment: Biodistribution of [225Ac]-labeled compound in normal mice kidney after 24 hr; assay type: ADME, organism-based
[2] = species: Mus musculus; experiment: Biodistribution of [225Ac]-labeled compound in normal mice heart after 120 hr; assay type: ADME, organism-based
[3] = species: Mus musculus; experiment: Biodistribution of [225Ac]-labeled compound in normal mice kidney after 1 hr; assay type: ADME, organism-based
[4] = species: Mus musculus; experiment: Biodistribution of [225Ac]-labeled compound in normal mice spleen after 4 hr; assay type: ADME, organism-based
[5] = species: Mus musculus; experiment: Biodistribution of [225Ac]-labeled compound in normal mice kidney after 4 hr; assay type: ADME, organism-based
In short: (§1)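 Normal female BALB/c mice received 2.5 µCi of 225Ac complex in 200 µL MES buffer (pH 6.2) by tail-vein injection. All complexes except Ac-acetate were Chelex-purified (0.1 M NH4OAc, pH 5.0) beforehand. Three to five animals were killed per time point. Tissues were weighed and counted for 225Ac 4 h later to allow nuclear equilibration, against external standards from the dose dilutions. Results are expressed as %ID/g.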

[6] = species: Mus musculus; experiment: Biodistribution of [225Ac]-labeled compound in normal mice blood after 4 hr; assay type: ADME, organism-based
[7] = species: Mus musculus; experiment: Biodistribution of [225Ac]-labeled compound in normal mice bone after 120 hr; assay type: ADME, organism-based, Bone element
[8] = species: Mus musculus; experiment: Biodistribution of [225Ac]-labeled compound in normal mice heart after 4 hr; assay type: ADME, organism-based
[9] = species: Mus musculus; experiment: Biodistribution of [225Ac]-labeled compound in normal mice blood after 120 hr; assay type: ADME, organism-based
[10] = species: Mus musculus; experiment: Biodistribution of [225Ac]-labeled compound in normal mice liver after 1 hr; assay type: ADME, organism-based
[11] = species: Mus musculus; experiment: Biodistribution of [225Ac]-labeled compound in normal mice liver after 120 hr; assay type: ADME, organism-based
[12] = species: Mus musculus; experiment: (§2) Biodistribution of [225Ac]-labeled compound in normal mice kidney after 120 hr; assay type: ADME, organism-based; in short: as §1
[13] = species: Mus musculus; experiment: Biodistribution of [225Ac]-labeled compound in normal mice heart after 1 hr; assay type: ADME, organism-based
[14] = species: Mus musculus; experiment: Biodistribution of [225Ac]-labeled compound in normal mice spleen after 1 hr; assay type: ADME, organism-based
[15] = species: Mus musculus; experiment: Biodistribution of [225Ac]-labeled compound in normal mice blood after 24 hr; assay type: ADME, organism-based
[16] = species: Mus musculus; experiment: Biodistribution of [225Ac]-labeled compound in normal mice heart after 24 hr; assay type: ADME, organism-based
[17] = species: Mus musculus; experiment: Biodistribution of [225Ac]-labeled compound in normal mice liver after 4 hr; assay type: ADME, organism-based
[18] = species: Mus musculus; experiment: Biodistribution of [225Ac]-labeled compound in normal mice blood after 1 hr; assay type: ADME, organism-based
[19] = species: Mus musculus; experiment: Biodistribution of [225Ac]-labeled compound in normal mice spleen after 120 hr; assay type: ADME, organism-based
[20] = species: Mus musculus; experiment: Biodistribution of [225Ac]-labeled compound in normal mice liver after 24 hr; assay type: ADME, organism-based
[21] = species: Mus musculus; experiment: Biodistribution of [225Ac]-labeled compound in normal mice spleen after 24 hr; assay type: ADME, organism-based
[22] = species: Mus musculus; experiment: Biodistribution of [225Ac]-labeled compound in normal mice bone after 1 hr; assay type: ADME, organism-based, Bone element
[23] = species: Mus musculus; experiment: Biodistribution of [225Ac]-labeled compound in normal mice bone after 4 hr; assay type: ADME, organism-based, Bone element
[24] = species: Mus musculus; experiment: Biodistribution of [225Ac]-labeled compound in normal mice bone after 24 hr; assay type: ADME, organism-based, Bone element
[25] = species: Mus musculus; experiment: as §2; assay type: ADME, organism-based; remark: listed apart in the source

Row | ID/g [1] | ID/g [2] | ID/g [3] | ID/g [4] | ID/g [5] | ID/g [6] | ID/g [7] | ID/g [8] | ID/g [9] | ID/g [10] | ID/g [11] | ID/g [13] | ID/g [14] | ID/g [15] | ID/g [16] | ID/g [17] | ID/g [18] | ID/g [19] | ID/g [20] | ID/g [21] | Compound | other results
1 | 1.64% | 0.39% | 5.6% | 0.59% | 3.47% | < 0.01% | 1.6% | 2.34% | < 0.01% | 12% | 22.3% | 2.65% | 0.83% | < 0.01% | 0.68% | 16.4% | 1.33% | 1.63% | 14.7% | 0.8% | O=C(O)CN1CCN(CC(=O)O)CCN(CC(=O)O)CCN(CC(=O)O)CCN(CC(=O)O)CC1 | ID/g [12]: 1.28%; ID/g [22]: 1.75%; ID/g [23]: 1.6%; ID/g [24]: 1.51%
2 | 1.71% | 0.6% | 4.55% | 0.4% | 3.36% | < 0.01% | 4.18% | 1.51% | < 0.01% | 8.85% | 23.9% | 1.99% | 0.71% | < 0.01% | 0.43% | 12.9% | 0.86% | 5.41% | 12.8% | 0.63% | O=C(O)CN(CC(=O)O)[C@H](Cc1ccc([N+](=O)[O-])cc1)CN(CC(=O)O)[C@@H]1CCCC[C@H]1N(CC(=O)O)CC(=O)O | ID/g [12]: 1.51%; ID/g [22]: 4.34%; ID/g [23]: 4.44%; ID/g [24]: 4.65%
3 | 0.43% | 0.03% | 0.72% | 0.027% | 0.71% | < 0.01% | 0.02% | 0.032% | < 0.01% | 0.17% | 0.26% | 0.06% | 0.05% | < 0.01% | < 0.01% | 0.23% | 0.03% | 0.03% | 0.19% | 0.03% | O=C(O)CN1CCN(CC(=O)O)CCN(CC(=O)O)CCN(CC(=O)O)CCN(CC(=O)O)CCN(CC(=O)O)CC1 | ID/g [25]: 0.25%; ID/g [22]: 0.06%; ID/g [23]: 0.025%; ID/g [24]: < 0.01%
4 | 0.48% | 0.11% | 1.23% | 0.04% | 0.8% | < 0.01% | 2.87% | 0.12% | < 0.01% | 1.15% | 3.29% | 0.16% | 0.06% | < 0.01% | 0.04% | 2.04% | 0.24% | 0.03% | 1.29% | 0.03% | O=C(O)CN1CCN(CC(=O)O)CCN(CC(=O)O)C(Cc2ccc([N+](=O)[O-])cc2)CN(CC(=O)O)CC1 (stereo unspecified) | ID/g [25]: 0.27%; ID/g [22]: 1.54%; ID/g [23]: 1.76%; ID/g [24]: 0.98%
